One data set concerns A549. Briefly: Growth inhibition of human A549 cells measured after 48 hrs by sulforhodamine B assay. It counts as functional. The gist of the method: (§1)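 JFCR39 panel lines were grown in RPMI 1640 with 5% FBS, penicillin and streptomycin at 37 °C in 5% CO2. After 48 h of drug exposure, total cellular protein was measured by sulforhodamine B staining. GI50 was calculated by a previously described method.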

The test system of another data set is DMS-273. In words: Growth inhibition of human DMS-273 cells measured after 48 hrs by sulforhodamine B assay. It counts as functional. Put shortly: as §1
In general terms: Sulforhodamine B stains cellular protein and so reports cell mass.

The test system of another data set is OVCAR-5. Briefly: Growth inhibition of human OVCAR-5 cells measured after 48 hrs by sulforhodamine B assay. It counts as functional. Put shortly: as §1
For another data set, the system named is OVCAR-3. Briefly: Induction of apoptosis in human OVCAR-3 cells assessed as increase in chromatin condensation at 10 uM measured after 48 hrs by Hoechst 33342 staining based fluorescence microscopic analysis. It counts as functional, cell-based. Put shortly: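 OVCAR3 cells grown 24 h in RPMI 1640 with 5% FBS, then 48 h with or without 10 μM compound; fixed in 1% glutaraldehyde in PBS at 4 °C for 24 h, stained with 167 μM Hoechst 33342, apoptotic cells scored by fluorescence microscopy.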

Data set [1] has as its target Forkhead box protein O1 (Homo sapiens) (UniProt Q12778). Briefly: Inhibition of FKHR phosphorylation at Thr-24 residue in human A549 cells measured after 3 hrs by immunoblotting analysis. It counts as cell-based. Conditions: dose <= 2.0 µM. Put shortly: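 A549 cells treated over 0 to 2.0 μM; lysed in 10 mM Tris–HCl pH 7.4, 50 mM NaCl, NaF, pyrophosphate, vanadate, EDTA, protease inhibitors, 0.5% NP-40, 0.1% SDS; proteins resolved by SDS-PAGE, blotted to PVDF, probed with phospho-specific antibodies, HRP secondary, ECL detection.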
In general terms: In western blotting, separated proteins are transferred to a membrane and probed.

A short description of data set [2]: Toxicity in nude mouse xenografted with human A549 cells assessed as change in body weight at 800 mg/kg, po administered on day 0 to 13 except for day 3 and 10 measured after 28 days (reference value: 14 %). It counts as organism-based. Conditions: in vivo, 672 h, time 28 day. On the technique in general: A xenograft is tissue or cells of one species grown in another, often human tumour cells in immunodeficient mice.

Data set [3] is described as follows: Toxicity in nude mouse xenografted with human WiDr cells assessed as change in body weight at 400 mg/kg, po administered on day 0 to 13 except for day 3 and 10 measured after 28 days (reference value: 17 %). It counts as organism-based. Conditions: in vivo, 672 h, time 28 day.
Data set [4] addresses Dual specificity mitogen-activated protein kinase kinase 1 (Homo sapiens) (UniProt Q02750). In words: Inhibition of MEK1 phosphorylation at Ser-217/221 residues in human A549 cells measured after 3 hrs by immunoblotting analysis. The note with it: dose <= 2.0 µM.
For data set [5], the target named is Mitogen-activated protein kinase 3 (Homo sapiens) (UniProt P27361). In words: Inhibition of ERK1 phosphorylation at Thr-202/Tyr-204 residues in human A549 cells measured after 3 hrs by immunoblotting analysis. Conditions: dose <= 2.0 µM.
In data set [6] the test system is B16-F10. Briefly: Antitumor activity against mouse B16-F10 cells implanted in BDF1 mouse assessed as tumor size relative to control (T/C) at 100 mg/kg, po administered daily measured after 14 days. The note with it: 336 h.
For data set [7], the system named is B16-F10. In words: Antitumor activity against mouse B16-F10 cells implanted in BDF1 mouse assessed as tumor size relative to control (T/C) at 200 mg/kg, po administered daily measured after 14 days. The note with it: 336 h.

Calls of active or inactive are those of the source. No cut-off for these calls is given here.

Consider one compound from ChEMBL document CHEMBL5661968, “Antitumor activity of ZSTK474, a new phosphatidylinositol 3-kinase inhibitor” (J Natl Cancer Inst, 2006).

Chain of Forkhead box protein O1 (Homo sapiens) (Q12778 whole entry): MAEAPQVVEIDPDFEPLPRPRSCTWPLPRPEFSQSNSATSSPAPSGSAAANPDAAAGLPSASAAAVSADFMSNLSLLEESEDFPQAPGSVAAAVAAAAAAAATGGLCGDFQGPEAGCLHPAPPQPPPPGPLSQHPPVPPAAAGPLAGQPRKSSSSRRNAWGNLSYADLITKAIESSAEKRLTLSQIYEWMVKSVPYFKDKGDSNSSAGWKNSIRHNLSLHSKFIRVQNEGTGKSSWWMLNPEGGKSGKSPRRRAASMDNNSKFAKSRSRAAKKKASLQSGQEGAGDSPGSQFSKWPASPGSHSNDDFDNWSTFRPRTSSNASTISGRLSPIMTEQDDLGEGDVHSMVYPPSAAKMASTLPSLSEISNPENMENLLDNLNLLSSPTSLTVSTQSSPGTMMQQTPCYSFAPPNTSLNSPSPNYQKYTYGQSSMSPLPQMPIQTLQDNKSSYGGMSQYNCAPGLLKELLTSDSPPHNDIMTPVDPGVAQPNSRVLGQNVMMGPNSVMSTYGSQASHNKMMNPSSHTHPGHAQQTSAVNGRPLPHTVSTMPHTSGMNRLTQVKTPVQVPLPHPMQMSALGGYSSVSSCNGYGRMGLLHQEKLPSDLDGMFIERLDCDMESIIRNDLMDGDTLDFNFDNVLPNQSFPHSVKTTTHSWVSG
Chain of Mitogen-activated protein kinase 3 (Homo sapiens) (P27361 whole entry): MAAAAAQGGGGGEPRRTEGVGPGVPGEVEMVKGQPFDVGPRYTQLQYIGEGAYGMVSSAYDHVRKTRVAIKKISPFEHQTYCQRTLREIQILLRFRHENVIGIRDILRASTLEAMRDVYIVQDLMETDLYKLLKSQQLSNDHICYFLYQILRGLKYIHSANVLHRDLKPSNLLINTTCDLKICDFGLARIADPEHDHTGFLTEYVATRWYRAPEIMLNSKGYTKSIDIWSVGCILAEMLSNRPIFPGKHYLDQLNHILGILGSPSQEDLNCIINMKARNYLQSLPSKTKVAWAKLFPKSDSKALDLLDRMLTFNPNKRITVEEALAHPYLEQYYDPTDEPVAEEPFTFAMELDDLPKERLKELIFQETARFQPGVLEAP
Chain of Dual specificity mitogen-activated protein kinase kinase 1 (Homo sapiens) (Q02750 whole entry): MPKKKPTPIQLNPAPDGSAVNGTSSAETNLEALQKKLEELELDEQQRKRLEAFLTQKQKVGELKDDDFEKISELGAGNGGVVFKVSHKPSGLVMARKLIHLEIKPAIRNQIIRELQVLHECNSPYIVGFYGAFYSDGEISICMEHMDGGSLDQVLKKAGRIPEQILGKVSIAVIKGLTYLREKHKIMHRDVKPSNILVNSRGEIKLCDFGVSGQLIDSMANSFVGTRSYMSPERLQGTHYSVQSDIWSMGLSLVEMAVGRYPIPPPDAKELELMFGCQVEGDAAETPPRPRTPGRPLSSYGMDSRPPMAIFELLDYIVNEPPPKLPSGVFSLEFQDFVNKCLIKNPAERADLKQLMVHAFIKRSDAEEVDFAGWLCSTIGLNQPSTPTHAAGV

By GI50 is commonly meant the concentration giving 50% growth inhibition. High values mean less potent growth inhibition, low ones more potent growth inhibition. The T/C is the result in the treated group divided by that in the control group, in per cent. Turning to `FC(F)c1nc2ccccc2n1-c1nc(N2CCOCC2)nc(N2CCOCC2)n1` [ZSTK-474], the GI50 was 501 nM with A549, 224 nM in the data set on DMS-273 and 813 nM in the data set with OVCAR-5. Besides, the result in the data set on OVCAR-3 was Active. For the same compound, in data set [1], the inhibition entry is “Dose-Dependent Effect”. For the same compound, the results for the Activity entry in data set [2] and in data set [3] were “Non-Toxic” and 3%, respectively. Besides, the inhibition entry in data set [4] and in data set [5] was “inactive” in each case. For the same compound, the T/C at 100 mg/kg in the data set on B16-F10 [6] was determined as 28.5%. Moreover, the T/C at 200 mg/kg with B16-F10 [7] came to 7.1%.
